Key:
[1] = tested on: patients with relapsed extensive-stage SCLC; test: Safety and tolerability; type: in vivo, human; details: part B SCLC cohort
Method in brief: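 Oral adavosertib 200 mg once daily on days 1–3 and 8–10 of a 21-day cycle, plus continuous oral olaparib 200 mg twice daily. AEs were graded by CTCAE v4.03 and assessed by physical examination, vital signs (blood pressure, pulse, body temperature) and laboratory parameters, from enrollment through post-treatment follow-up. Safety data were summarized descriptively.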

[2] = tested on: patients with refractory solid tumors; test: Safety and tolerability; type: in vivo, human; details: for Patients with AEs causally related to adavosertib: 12 patients
Method in brief: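 Open-label, multicenter escalation: oral adavosertib 175 mg twice daily on a 3-days-on/4-days-off schedule, plus continuous oral olaparib 200 mg twice daily, in 21-day cycles. DLTs were recorded in cycle 1, a window extendable up to 2 weeks after drug-related delays; DLT-evaluable patients received >75% of planned doses. AEs were graded by CTCAE v4.03 via examination, vital signs and laboratory tests.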

[3] = Plasma pharmacokinetics of adavosertib and olaparib, part A; type: in vivo, human
[4] = tested on: PARP inhibitor-resistant ovarian cancer; details: adavosertib monotherapy arm; cited from earlier work
cell kill activity = details: preclinically determined; no reference given; cited from earlier work
[5] = with adavosertib 175 mg bid vs olaparib alone
[6] = in combination with olaparib, cohort 4.2
[7] = in combination with olaparib, cohort 7.4

## O=C(c1cc(Cc2n[nH]c(=O)c3ccccc23)ccc1F)N1CCN(C(=O)C2CC2)CC1 [olaparib, reference compound]
[1]
  AEs leading to interruptions of olaparib: five
[2]; cohort 4.2, nine patients
  Patients with an AE leading to dose interruption of olaparib: 64.3%
[2]; cohort 4.2, three patients
  Patients with an AE leading to dose reduction of olaparib: 21.4%
[2]; cohort 7.4, eight patients
  Patients with an AE leading to dose interruption of olaparib: 61.5%
[2]; cohort 7.4, three patients
  Patients with an AE leading to dose reduction of olaparib: 23.1%
[3]; in some patients (high outliers)
  Ratio of olaparib plus adavosertib to olaparib alone for AUC0–10 and/or Cmax: exceeded 2
[3]; part A
  Difference between exposure to olaparib in the presence of adavosertib and to olaparib alone: no statistically significant difference
[3]; part A, Supplementary Fig. 3
  Olaparib Cmin,ss compared with the IC95 in preclinical studies: comparable
[3]; [5]
  Increase in olaparib AUC0–10: 33%
  Increase in olaparib Cmax: 18%

## C=CCn1c(=O)c2cnc(Nc3ccc(N4CCN(C)CC4)cc3)nc2n1-c1cccc(C(C)(C)O)n1 [adavosertib]
[4]
  Clinical benefit rate: 63%
Cell kill activity
  Target adavosertib plasma concentration range for cell kill activity: 0.5 to 1 µM
[1]
  AEs leading to dose reductions of adavosertib: one
  AEs leading to interruptions of adavosertib: three
[2]; cohort 4.2, five patients
  Patients with an AE leading to dose reduction of adavosertib: 35.7%
[2]; cohort 4.2, seven patients
  Patients with an AE leading to dose interruption of adavosertib: 50.0%
[2]; cohort 7.4, five patients
  Patients with an AE leading to dose interruption of adavosertib: 38.5%
[2]; cohort 7.4, three patients
  Patients with an AE leading to dose reduction of adavosertib: 23.1%
[2]; days 1–3, 8–10/21-day cycle, plus continuous olaparib 200 mg bid (cohort 4.2)
  MTD for adavosertib bid: 175 mg
[2]; [6]
  Anemia causally related to adavosertib: 35.7%
  Decreased appetite causally related to adavosertib: 50.0%
  Diarrhea causally related to adavosertib: 50.0%
  Fatigue causally related to adavosertib: 64.3%
  Nausea causally related to adavosertib: 50.0%
  Patients with AEs causally related to adavosertib: 85.7%
[2]; in combination with olaparib, cohort 4.2, three patients
  Patients with serious AEs causally related to adavosertib: 21.4%
[2]; [7]
  Anemia causally related to adavosertib: 38.5%
  Decreased appetite causally related to adavosertib: 30.8%
  Diarrhea causally related to adavosertib: 38.5%
  Fatigue causally related to adavosertib: 15.4%
  Nausea causally related to adavosertib: 23.1%
  Patients with AEs causally related to adavosertib: 92.3%
[2]; in combination with olaparib, cohort 7.4, one patient (dizziness)
  Patients with serious AEs causally related to adavosertib: 7.7%
[2]; in combination with olaparib, part A overall, 52 patients
  Patients with CTCAE grade ≥ 3 events causally related to adavosertib: 43.7%
[2]; part A overall, sepsis, not a result of a DLT
  AEs with an outcome of death considered causally related to adavosertib: one

Reference: article PMC11557630 (Targeted Oncology, 2024)
